This note sets out measurements from ChEMBL document CHEMBL1914352, “Design, synthesis, docking, and biological evaluation of novel diazide-containing isoxazole- and pyrazole-based histone deacetylase probes” (J Med Chem, 2011).

What is called IC50 is the concentration that inhibits the measured activity by half. Low readings indicate greater potency, high ones weaker potency.

Data set [1] deals with T1, Interstitial collagenase (Homo sapiens) (UniProt P03956).
T1 sequence (whole entry): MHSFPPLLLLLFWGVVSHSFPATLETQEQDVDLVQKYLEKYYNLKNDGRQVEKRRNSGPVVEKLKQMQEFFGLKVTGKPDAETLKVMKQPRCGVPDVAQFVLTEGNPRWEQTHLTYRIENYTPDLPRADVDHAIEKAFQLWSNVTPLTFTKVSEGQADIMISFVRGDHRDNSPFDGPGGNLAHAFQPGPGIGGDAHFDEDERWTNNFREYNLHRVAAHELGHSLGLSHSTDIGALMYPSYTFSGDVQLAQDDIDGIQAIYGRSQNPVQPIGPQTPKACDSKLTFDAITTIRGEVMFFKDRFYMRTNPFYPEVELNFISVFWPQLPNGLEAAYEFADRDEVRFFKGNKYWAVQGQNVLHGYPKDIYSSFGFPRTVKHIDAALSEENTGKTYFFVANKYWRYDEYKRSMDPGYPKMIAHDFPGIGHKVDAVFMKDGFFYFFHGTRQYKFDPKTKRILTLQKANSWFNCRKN
The data set can be described thus: Inhibition of MMP1 assessed as activity remaining at […].

Data set [2] concerns SH-SY5Y. The data set can be described thus: Neuroprotective activity against LY294002-induced stress in retinoic acid differentiated human SH-SY5Y cells assessed as cell survival at 1 uM. The format is functional, cell-based. An outline of the steps: (§1)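 SH-SY5Y cells are differentiated for 7–8 days in 1% FBS medium with 10 µM retinoic acid, then seeded at 2×10^4 cells/well in 1% FBS medium with 5 µM RA. After 24 h they go into phenol-red-free 1% FBS/RA medium with DMSO or 0.5–50 µM inhibitor, without or with 100 µM LY294002, for 24 h. Readout: XTT viability as % survival vs vehicle, four replicates ± SD, one-way ANOVA with Dunnett.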

Data set [3] deals with T2, Stromelysin-1 (Homo sapiens, UniProt P08254). The data set can be described thus: Inhibition of MMP3 assessed as activity remaining at […].
Target sequence in this assay (P08254 100-477 limits assumed): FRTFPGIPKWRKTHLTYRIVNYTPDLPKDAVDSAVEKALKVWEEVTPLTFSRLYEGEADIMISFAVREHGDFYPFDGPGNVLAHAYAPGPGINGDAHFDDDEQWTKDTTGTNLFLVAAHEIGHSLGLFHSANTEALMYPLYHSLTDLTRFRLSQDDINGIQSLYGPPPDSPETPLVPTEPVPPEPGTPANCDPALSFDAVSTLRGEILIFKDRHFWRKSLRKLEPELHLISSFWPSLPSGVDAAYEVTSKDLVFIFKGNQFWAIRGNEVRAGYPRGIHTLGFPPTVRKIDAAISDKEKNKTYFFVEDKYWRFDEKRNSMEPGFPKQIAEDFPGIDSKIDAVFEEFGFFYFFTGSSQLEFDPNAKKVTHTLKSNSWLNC
The target of data set [4] is T3, Matrix metalloproteinase-14 (Homo sapiens, UniProt P50281). In words: Inhibition of MMP14 assessed as activity remaining at […].
In data set [5] the target is T4, Matrix metalloproteinase-9 (Homo sapiens, UniProt P14780). The data set can be described thus: Inhibition of MMP9 assessed as activity remaining at […].
T4 sequence (P14780 whole entry): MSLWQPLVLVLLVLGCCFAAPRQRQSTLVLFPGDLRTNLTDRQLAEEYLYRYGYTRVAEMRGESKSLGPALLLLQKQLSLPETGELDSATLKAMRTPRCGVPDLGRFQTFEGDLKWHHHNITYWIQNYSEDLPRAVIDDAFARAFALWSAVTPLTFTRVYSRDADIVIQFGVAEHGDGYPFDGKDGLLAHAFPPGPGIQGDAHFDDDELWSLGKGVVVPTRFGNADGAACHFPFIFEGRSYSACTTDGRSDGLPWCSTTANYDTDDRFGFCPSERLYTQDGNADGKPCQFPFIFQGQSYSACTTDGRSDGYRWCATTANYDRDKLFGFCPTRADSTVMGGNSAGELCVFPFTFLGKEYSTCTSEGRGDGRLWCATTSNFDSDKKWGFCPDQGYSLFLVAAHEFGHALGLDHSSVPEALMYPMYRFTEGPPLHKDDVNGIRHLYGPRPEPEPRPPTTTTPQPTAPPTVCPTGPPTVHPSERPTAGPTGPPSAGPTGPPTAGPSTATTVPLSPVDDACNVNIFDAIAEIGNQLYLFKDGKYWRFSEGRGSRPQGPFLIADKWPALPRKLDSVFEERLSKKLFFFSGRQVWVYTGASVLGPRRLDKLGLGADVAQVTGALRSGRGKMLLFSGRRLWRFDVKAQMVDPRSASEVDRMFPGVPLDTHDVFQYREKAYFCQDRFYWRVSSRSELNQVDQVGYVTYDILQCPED
In data set [6] the test system is SH-SY5Y. The data set can be described thus: Cytotoxicity against retinoic acid-differentiated human SH-SY5Y cells assessed as cell survival at 20 uM. Format: cell-based. An outline of the steps:
as §1

Data set [7] addresses T4, Matrix metalloproteinase-9. In words: Inhibition of MMP9.
The subject of data set [8] is HepG2. In words: Induction of apoptosis in human HepG2 cells assessed as hyperacetylation of p53 after 24 hrs by Western blot analysis. The format is functional, cell-based. An outline of the steps:
(§2)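 HepG2 cells are seeded at 2.7×10^5 cells/well in D7 medium (DMEM, 7% FBS), refed after 24 h, and after 1 h at 37 °C treated with DMSO or 1, 5 or 10 µM inhibitor. Lysis is in ice-cold 1% CHAPSO buffer (50 mM Hepes pH 7.4), 45 min at 4 °C. Immunoblots are probed for cleaved caspase 3 Asp175, acetyl-Lys373 p53, total p53 and GAPDH, detected by chemiluminescence, with band densitometry.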

For data set [9], the target named is T3, Matrix metalloproteinase-14. The data set can be described thus: Inhibition of MMP14.
In data set [10] the test system is HepG2. In words: Induction of apoptosis in human HepG2 cells assessed as cleavage of caspase 3 at 1 to 10 uM after 24 hrs by Western blot analysis. The format is functional, cell-based. An outline of the steps:
as §2
In general terms: In western blotting, separated proteins are transferred to a membrane and probed.

For data set [11], the target named is T2, Stromelysin-1. In words: Inhibition of MMP3.
Target sequence in this assay (P08254 whole entry): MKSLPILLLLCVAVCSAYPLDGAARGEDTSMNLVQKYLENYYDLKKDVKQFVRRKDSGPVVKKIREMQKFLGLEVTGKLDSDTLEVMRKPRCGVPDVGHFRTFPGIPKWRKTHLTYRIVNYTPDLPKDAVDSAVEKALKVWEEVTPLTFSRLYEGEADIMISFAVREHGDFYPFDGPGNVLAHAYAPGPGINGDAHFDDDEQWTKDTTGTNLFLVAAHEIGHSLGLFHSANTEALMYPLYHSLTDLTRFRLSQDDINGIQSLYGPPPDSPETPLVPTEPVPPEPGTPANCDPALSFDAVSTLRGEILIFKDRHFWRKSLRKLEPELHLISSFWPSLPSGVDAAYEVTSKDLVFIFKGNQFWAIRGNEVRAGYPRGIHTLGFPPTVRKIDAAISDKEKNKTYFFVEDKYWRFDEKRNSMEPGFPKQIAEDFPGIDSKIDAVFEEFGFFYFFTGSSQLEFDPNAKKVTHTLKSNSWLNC
In data set [12] the test system is HepG2. In words: Induction of apoptosis in human HepG2 cells assessed as hyperacetylation of p53 at 1 to 10 uM by Western blot analysis. The format is functional, cell-based. An outline of the steps: as §2

Activity calls are given as the source filed them. No cut-off for these calls is given here.

On to `[N-]=[N+]=NCc1cc(Cn2cc(NC(=O)CCCCCCC(=O)NO)cn2)cc(N=[N+]=[N-])c1`, for which the Activity in [1] is over 70%; on Stromelysin-1 [3] it was over 70%; in [4] it was over 70%; in data set [5], over 70%; in the data set with SH-SY5Y [6], “Toxic”. Moreover, the outcome in the data set with SH-SY5Y [2] was Active.

On to `[N-]=[N+]=NCc1cc(N=[N+]=[N-])cc(C(=O)Nc2ccc(-c3cc(C(=O)NCCCCCCC(=O)NO)no3)cc2)c1`, for which the IC50 came out at 22.9 µM in [7], 9.33 µM in data set [9] and 12.1 µM on Stromelysin-1 [11]. Further, the outcome in the data set with HepG2 [8] and with HepG2 [12] was inactive. Also, in the data set on HepG2 [10], the outcome was Active.
